What was measured:
[1] = test system: GPR64; test: CRE-Luc assay, GPR64 overexpressed in HEK293T cells; assay type: cell-based, human
Outline: (§1)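 HEK293T cells plated in DMEM + 10% FBS 24 h before polyethylenimine co-transfection with receptor in pcDNA3.1, rat insulin II promoter CRE-firefly luciferase, and phRLuc-N1 Renilla control. Cells were reseeded at 80,000/well 6 h later, serum-starved 4 h at 36 h, then given synthetic peptide in DMSO for 4 h. Firefly luminescence (Steady-Glo) was normalised to RLuc (3 μM coelenterazine h). Mean ± SD, ≥3 independent experiments.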

[2] = test system: GPR114; test: CRE-Luc assay, GPR114 overexpressed in HEK293T cells; assay type: cell-based, human
Outline: as §1

[3] = test system: EoL-1 cells; test: cAMP accumulation; assay type: cell-based, human; settings: from combined Fig. 5F and Fig. 5H
[4] = test system: PAR1-GPR56 fusion / G13; test: G13 GTPγS binding kinetics, PAR1-GPR56 fusion Sf9 membranes; assay type: biochemical, human; settings: Fig. S1A
[5] = test system: GPR114-A230M (CTF-only, compromised TA); test: CRE-luciferase reporter assay, GPR114-A230M; assay type: cell-based, human; settings: HEK293T, thrombin 4 h, FLuc/RLuc ratio, Fig. 4C

TYFAVLM [P7 GPR114-AP]
activation in CRE-Luc assay ([1]; GPR64, Fig. 5H, as summarised in Discussion): did not activate GPR114 nor GPR64
CRE-Luc activity (stimulation) ([1]; TA-compromised (ΔTA) 7TM version of GPR64, Fig. 5H): did not stimulate cAMP production in any condition
CRE-Luc activity (stimulation) ([1]; full length GPR64, Fig. 5H): did not stimulate cAMP production in any condition
activation in CRE-Luc assay ([2]; GPR114, Fig. 5H, as summarised in Discussion): did not activate GPR114 nor GPR64
CRE-Luc activity (stimulation) ([2]; TA-compromised (ΔTA) 7TM version of GPR114, Fig. 5H): did not stimulate cAMP production in any condition
CRE-Luc activity (stimulation) ([2]; full length GPR114, Fig. 5H): did not stimulate cAMP production in any condition
target specificity of cAMP stimulation in EoL-1 cells (conclusion) [3]: promiscuously stimulates cAMP accumulation via a yet to be determined GPCR

Thrombin
thrombin-dependent activation of purified G13 [4]: strong thrombin-dependent activation of purified G13
thrombin-dependent CRE-luciferase activation [5]: not stimulated by thrombin
